≈ marks a conversion by molar mass, not a printed value. Calls of active or inactive are those of the source. No cut-off for these calls is given here.
Assays:
[1] = system: Erythrocyte; test: Anti-inflammatory activity in human RBC assessed as inhibition of hypotonic solution-induced hemolysis after 10 mins by spectrophotometric method; type: functional, cell-based
Outline: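 Human blood (heparinized) washed with 0.9% saline, packed cells made into a 40% v/v stock in isotonic phosphate buffer (154 mM NaCl, 10 mM sodium phosphate, pH 7.4). Stock RBC mixed with hypotonic buffer (50 mM NaCl, 10 mM phosphate, pH 7.4) plus sample at 20–100 µg mL⁻¹.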

[2] = system: Staphylococcus aureus; test: Antibacterial activity against Staphylococcus aureus at 100 ug/ml incubated for 24 hrs by agar well diffusion method; type: functional; conditions: read-out: DIZ
Outline: (§1)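 Bacteria grown in nutrient broth at 37 °C for 24 h, then subcultured at room temperature. Compounds dissolved in DMSO at 5 mg mL⁻¹ and 5–20 µL added to 6 mm wells, giving 25, 50, 75, 100 µg per well. Gentamicin was the positive control and DMSO the negative control. Plates held at 37 °C for 24 h, then inhibition zone diameter (mm) measured. Values are means of three determinations.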

[3] = system: Escherichia coli; test: Antibacterial activity against Escherichia coli at 25 ug/ml incubated for 24 hrs by agar well diffusion method; type: functional; conditions: read-out: DIZ; outline: as §1
[4] = system: Candida albicans; test: Antifungal activity against Candida albicans at 75 ug/ml incubated for 48 hrs by agar well diffusion method; type: functional; conditions: read-out: DIZ
Outline: (§2)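 Compounds dissolved in DMSO at 5 mg mL⁻¹ and 5–20 µL added to 6 mm wells, giving 25, 50, 75, 100 µg per well. Bavistin was the positive control and DMSO the negative control. Plates incubated at 28 °C for 48 h, then inhibition zone diameter (mm) measured. Values are means of three determinations.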

[5] = system: Candida albicans; test: Antifungal activity against Candida albicans at 50 ug/ml incubated for 48 hrs by agar well diffusion method; type: functional; conditions: for zone of inhibition at 50 µg/mL: read-out: DIZ; outline: as §2
[6] = system: Escherichia coli; test: Antibacterial activity against Escherichia coli at 75 ug/ml incubated for 24 hrs by agar well diffusion method; type: functional; conditions: read-out: DIZ; outline: as §1
[7] = system: Klebsiella pneumoniae; test: Antibacterial activity against Klebsiella pneumoniae at 25 ug/ml incubated for 24 hrs by agar well diffusion method; type: functional; conditions: for zone of inhibition at 25 µg/mL: read-out: DIZ; outline: as §1
[8] = system: Aspergillus niger; test: Antifungal activity against Aspergillus niger at 50 ug/ml incubated for 48 hrs by agar well diffusion method; type: functional; conditions: for zone of inhibition at 50 µg/mL: read-out: DIZ; outline: as §2
[9] = system: Staphylococcus aureus; test: Antibacterial activity against Staphylococcus aureus at 50 ug/ml incubated for 24 hrs by agar well diffusion method; type: functional; conditions: read-out: DIZ; outline: as §1
[10] = system: Staphylococcus aureus; test: Antibacterial activity against Staphylococcus aureus at 25 ug/ml incubated for 24 hrs by agar well diffusion method; type: functional; conditions: read-out: DIZ; outline: as §1
[11] = system: Fusarium oxysporum; test: Antifungal activity against Fusarium oxysporum at 75 ug/ml incubated for 48 hrs by agar well diffusion method; type: functional; conditions: read-out: DIZ; outline: as §2
[12] = system: Bacillus subtilis; test: Antibacterial activity against Bacillus subtilis at 75 ug/ml incubated for 24 hrs by agar well diffusion method; type: functional; conditions: read-out: DIZ; outline: as §1
[13] = system: Bacillus subtilis; test: Antibacterial activity against Bacillus subtilis at 100 ug/ml incubated for 24 hrs by agar well diffusion method; type: functional; conditions: read-out: DIZ; outline: as §1
[14] = system: Aspergillus niger; test: Antifungal activity against Aspergillus niger at 75 ug/ml incubated for 48 hrs by agar well diffusion method; type: functional; conditions: read-out: DIZ; outline: as §2
[15] = system: Aspergillus niger; test: Antifungal activity against Aspergillus niger at 100 ug/ml incubated for 48 hrs by agar well diffusion method; type: functional; conditions: read-out: DIZ; outline: as §2
[16] = system: Staphylococcus aureus; test: Antibacterial activity against Staphylococcus aureus at 75 ug/ml incubated for 24 hrs by agar well diffusion method; type: functional; conditions: read-out: DIZ; outline: as §1
[17] = system: Escherichia coli; test: Antibacterial activity against Escherichia coli at 50 ug/ml incubated for 24 hrs by agar well diffusion method; type: functional; conditions: read-out: DIZ; outline: as §1
[18] = system: Bacillus subtilis; test: Antibacterial activity against Bacillus subtilis at 50 ug/ml incubated for 24 hrs by agar well diffusion method; type: functional; conditions: for zone of inhibition at 50 µg/mL: read-out: DIZ; outline: as §1
[19] = system: Fusarium oxysporum; test: Antifungal activity against Fusarium oxysporum at 100 ug/ml incubated for 48 hrs by agar well diffusion method; type: functional; conditions: read-out: DIZ; outline: as §2
[20] = system: Bacillus subtilis; test: Antibacterial activity against Bacillus subtilis at 25 ug/ml incubated for 24 hrs by agar well diffusion method; type: functional; conditions: for zone of inhibition at 25 µg/mL: read-out: DIZ; outline: as §1
[21] = system: Fusarium oxysporum; test: Antifungal activity against Fusarium oxysporum at 25 ug/ml incubated for 48 hrs by agar well diffusion method; type: functional; conditions: for zone of inhibition at 25 µg/mL: read-out: DIZ; outline: as §2
[22] = system: Aspergillus niger; test: Antifungal activity against Aspergillus niger at 25 ug/ml incubated for 48 hrs by agar well diffusion method; type: functional; conditions: for zone of inhibition at 25 µg/mL: read-out: DIZ; outline: as §2
[23] = system: Klebsiella pneumoniae; test: Antibacterial activity against Klebsiella pneumoniae at 50 ug/ml incubated for 24 hrs by agar well diffusion method; type: functional; conditions: for zone of inhibition at 50 µg/mL: read-out: DIZ; outline: as §1
[24] = system: Fusarium oxysporum; test: Antifungal activity against Fusarium oxysporum at 50 ug/ml incubated for 48 hrs by agar well diffusion method; type: functional; conditions: for zone of inhibition at 50 µg/mL: read-out: DIZ; outline: as §2
[25] = system: Klebsiella pneumoniae; test: Antibacterial activity against Klebsiella pneumoniae at 100 ug/ml incubated for 24 hrs by agar well diffusion method; type: functional; conditions: for zone of inhibition at 100 µg/mL: read-out: DIZ; outline: as §1
[26] = system: Candida albicans; test: Antifungal activity against Candida albicans at 25 ug/ml incubated for 48 hrs by agar well diffusion method; type: functional; conditions: for zone of inhibition at 25 µg/mL: read-out: DIZ; outline: as §2
[27] = system: Klebsiella pneumoniae; test: Antibacterial activity against Klebsiella pneumoniae at 75 ug/ml incubated for 24 hrs by agar well diffusion method; type: functional; conditions: for zone of inhibition at 75 µg/mL: read-out: DIZ; outline: as §1
[28] = system: Escherichia coli; test: Antibacterial activity against Escherichia coli at 100 ug/ml incubated for 24 hrs by agar well diffusion method; type: functional; conditions: read-out: DIZ; outline: as §1
[29] = system: Candida albicans; test: Antifungal activity against Candida albicans at 100 ug/ml incubated for 48 hrs by agar well diffusion method; type: functional; conditions: read-out: DIZ; outline: as §2

Compound | zone of inhibition at 100 µg/mL [2] | zone of inhibition at 25 µg/mL [3] | zone of inhibition at 75 µg/mL [4] | zone of inhibition at 50 µg/mL [5] | zone of inhibition at 75 µg/mL [6] | zone of inhibition at 25 µg/mL [7] | zone of inhibition at 50 µg/mL [8] | zone of inhibition at 50 µg/mL [9] | zone of inhibition at 25 µg/mL [10] | zone of inhibition at 75 µg/mL [11] | zone of inhibition at 75 µg/mL [12] | zone of inhibition at 100 µg/mL [13] | zone of inhibition at 75 µg/mL [14] | zone of inhibition at 100 µg/mL [15] | zone of inhibition at 75 µg/mL [16] | zone of inhibition at 50 µg/mL [17] | zone of inhibition at 100 µg/mL [19] | zone of inhibition at 25 µg/mL [21] | zone of inhibition at 25 µg/mL [22] | zone of inhibition at 100 µg/mL [29] | other results
CC(C)C[C@H](N)C(=O)Oc1ccc2c(=O)c3ccccc3oc2c1.Cl | 21 mm | 8 mm | 19 mm | 15 mm | 20 mm | 10 mm | 14 mm | 12 mm | 9 mm | 17 mm | 24 mm | 29 mm | 19 mm | 22 mm | 15 mm | 14 mm | 19 mm | 9 mm | 10 mm | 21 mm | IC50 [1]: 70 µg/mL; zone of inhibition at 50 µg/mL [18]: 19 mm; zone of inhibition at 25 µg/mL [20]: 13 mm; zone of inhibition at 50 µg/mL [23]: 16 mm; zone of inhibition at 50 µg/mL [24]: 13 mm; zone of inhibition at 100 µg/mL [25]: 26 mm; zone of inhibition at 25 µg/mL [26]: 10 mm; zone of inhibition at 75 µg/mL [27]: 22 mm; zone of inhibition at 100 µg/mL [28]: 24 mm
CC(C)C[C@H](NC(=O)OC(C)(C)C)C(=O)Oc1ccc2c(=O)c3ccccc3oc2c1 | 22 mm | 4 mm | 16 mm | 11 mm | 17 mm | 8 mm | 15 mm | 13 mm | 7 mm | 15 mm | 20 mm | 24 mm | 18 mm | 22 mm | 17 mm | 10 mm | 19 mm | 10 mm | 10 mm | 20 mm | IC50 [1]: 64 µg/mL (≈ 150 µM); zone of inhibition at 50 µg/mL [18]: 16 mm; zone of inhibition at 25 µg/mL [20]: 11 mm; zone of inhibition at 50 µg/mL [23]: 11 mm; zone of inhibition at 50 µg/mL [24]: 12 mm; zone of inhibition at 100 µg/mL [25]: 20 mm; zone of inhibition at 25 µg/mL [26]: 8 mm; zone of inhibition at 75 µg/mL [27]: 14 mm; zone of inhibition at 100 µg/mL [28]: 21 mm
O=c1c2ccccc2oc2cc(O)ccc12 | 14 mm | 3 mm | 6 mm |  | 11 mm |  | 7 mm | 7 mm | 4 mm | 5 mm | 6 mm | 10 mm | 9 mm | 11 mm | 11 mm | 7 mm | 9 mm |  | 4 mm | 10 mm | IC50 [1]: 90 µg/mL (≈ 424 µM); diameter of the inhibition zone (DIZ) [5]: inactive; diameter of the inhibition zone (DIZ) [7]: inactive; diameter of the inhibition zone (DIZ) [18]: inactive; diameter of the inhibition zone (DIZ) [20]: inactive; diameter of the inhibition zone (DIZ) [21]: inactive; diameter of the inhibition zone (DIZ) [23]: inactive; diameter of the inhibition zone (DIZ) [24]: inactive; diameter of the inhibition zone (DIZ) [25]: inactive; diameter of the inhibition zone (DIZ) [26]: inactive; diameter of the inhibition zone (DIZ) [27]: inactive; zone of inhibition at 100 µg/mL [28]: 13 mm
N[C@@H](Cc1ccc(O)cc1)C(=O)O [TYROSINE] | 17 mm |  | 13 mm | 8 mm |  | 4 mm |  | 8 mm | 4 mm | 12 mm | 9 mm | 12 mm | 7 mm | 11 mm | 12 mm |  | 14 mm | 3 mm |  | 15 mm | diameter of the inhibition zone (DIZ) [8]: inactive; diameter of the inhibition zone (DIZ) [18]: inactive; diameter of the inhibition zone (DIZ) [20]: inactive; diameter of the inhibition zone (DIZ) [22]: inactive; zone of inhibition at 50 µg/mL [23]: 7 mm; zone of inhibition at 50 µg/mL [24]: 7 mm; zone of inhibition at 100 µg/mL [25]: 15 mm; zone of inhibition at 25 µg/mL [26]: 4 mm; zone of inhibition at 75 µg/mL [27]: 11 mm
N[C@@H](Cc1c[nH]c2ccccc12)C(=O)O [TRYPTOPHAN] | 19 mm | 6 mm | 13 mm | 9 mm | 14 mm | 6 mm | 7 mm | 9 mm | 6 mm | 9 mm | 12 mm | 15 mm | 11 mm | 14 mm | 13 mm | 9 mm | 11 mm | 4 mm | 4 mm | 16 mm | zone of inhibition at 50 µg/mL [18]: 8 mm; zone of inhibition at 25 µg/mL [20]: 4 mm; zone of inhibition at 50 µg/mL [23]: 10 mm; zone of inhibition at 50 µg/mL [24]: 7 mm; zone of inhibition at 100 µg/mL [25]: 17 mm; zone of inhibition at 25 µg/mL [26]: 5 mm; zone of inhibition at 75 µg/mL [27]: 13 mm; zone of inhibition at 100 µg/mL [28]: 17 mm

From ChEMBL document CHEMBL4261538, “Synthesis and molecular docking studies of xanthone attached amino acids as potential antimicrobial and anti-inflammatory agents” (Medchemcomm, 2017)
